Converted amounts (≈) assume the structure as drawn.
Key:
Type in all cases: functional
[1] = system: Staphylococcus epidermidis; experiment: Antibacterial activity against Staphylococcus epidermidis CIP 53.124 assessed as bacterial growth inhibition incubated for 24 hrs by optical density based microplate reader analysis
Summary of the method: (§1)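 Broth microdilution in LB per CLSI, in triplicate; compounds dissolved in DMSO (stock 5 mg/mL; gentamicin stock 10 mg/mL as positive control), serially diluted 1:2. Wells inoculated with 10⁶ CFU/mL, incubated 24 h at 37 °C, with solvent as negative control. OD 630 nm read before and after incubation; MIC taken as the lowest-concentration clear well. Wells also plated on LB agar for 24 h at 37 °C.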

Pseudomonas aeruginosa = experiment: Antibacterial activity against Pseudomonas aeruginosa CIP A22 assessed as bacterial growth inhibition incubated for 24 hrs by optical density based microplate reader analysis; summary of the method: as §1
Escherichia coli = experiment: Antibacterial activity against […] Escherichia coli CIP 54.8 assessed as bacterial growth inhibition incubated for 24 hrs by optical density based microplate reader analysis
Summary of the method: (§2)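 Broth microdilution per CLSI, in triplicate: compounds as 5 mg/mL DMSO stocks (gentamicin 10 mg/mL stock as positive control), serially diluted 1:2 in LB. Wells inoculated with 10⁶ CFU/mL, 24 h at 37 °C, solvent-only negative control. OD630 read before and after incubation. MIC taken as the lowest-concentration clear well, i.e. no visible growth.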

Huh-7 = experiment: Cytotoxicity against human Huh-7 cells assessed as cell growth inhibition measured after 24 hrs by MTS assay
Summary of the method: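 Huh-7 cells (DMEM with glutaMAX-I, 10% FBS, 37 °C, 5% CO₂), 6×10^4 per well, allowed 16 h before 24 h exposure to increasing compound concentrations (DMSO stocks 100 mM). Viability by MTS, formazan absorbance at 490 nm; CC50 derived. Mean ± SEM of 3 experiments.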

Staphylococcus aureus [2] = experiment: Antibacterial activity against Staphylococcus aureus CIP 53.156 assessed as bacterial growth inhibition incubated for 24 hrs by optical density based microplate reader analysis; summary of the method: as §1
Staphylococcus aureus [3] = experiment: Antibacterial activity against methicillin resistant Staphylococcus aureus DSM 13661 assessed as bacterial growth inhibition incubated for 24 hrs by optical density based microplate reader analysis; summary of the method: as §2

Row | Molecule | MIC [1] [µg/mL] | MIC (Pseudomonas aeruginosa) [µg/mL] | MIC (Escherichia coli) [µg/mL] | CC50 (Huh-7) [µM] | MIC (Staphylococcus aureus [2]) [µg/mL] | MIC (Staphylococcus aureus [3]) [µg/mL]
1 | C=C(C=O)[C@H]1CC=C2[C@H](OC(=O)/C(C)=C/C=C/CCCCC)CC[C@H](C(=O)O)[C@@]2(C)C1 | 3.1 (≈ 7.23 µM) | > 50 | > 50 | 184 | 1.56 (≈ 3.64 µM) | 3.1 (≈ 7.23 µM)
2 | C=C(C=O)[C@H]1CC=C2[C@H](OC(=O)/C(C)=C/CCCCCCC)CC[C@H](C(=O)O)[C@@]2(C)C1 | 1.56 (≈ 3.62 µM) | > 50 | > 50 | 48.1 | 0.39 (≈ 0.906 µM) | 1.56 (≈ 3.62 µM)
3 | GENTAMICIN | > 250 | 1.95 | 3.91 |  | 3.91 | 250
